{"data": "Experimental data from different studies", "Long-chain-fatty-acid--AMP ligase FadD28": "Long-chain-fatty-acid--AMP ligase FadD28 (Mycobacterium tuberculosis, UniProt P9WQ59)", "Neuronal acetylcholine receptor subunit alpha-4/beta-2": "Neuronal acetylcholine receptor subunit alpha-4/beta-2 (Mus musculus, UniProt O70174+Q9ERK7)", "HTR7": "5-hydroxytryptamine receptor 7 (HTR7, Homo sapiens, UniProt P34969)", "note": "Protocols differ between the studies behind these lines."}
{"SMILES": "N#Cc1ccc(C(=O)NOCc2ccc(C(F)(F)F)cc2)cc1", "target": "NAD-dependent protein deacylase sirtuin-6 (SIRT6, Homo sapiens, UniProt Q8N6T7)", "read-out": "enzyme activity", "mode": "inhibitor", "technique": "fluorescence", "measurement": "IC50", "result": "14900 nM"}
{"SMILES": "CCCCCCCCCCCCCC(=O)NS(=O)(=O)OC[C@H]1O[C@@H](n2cnc3c(N)nc(C#CCOCCOCCOCCNC(=O)c4ccc(C(=O)O)c(-c5c6ccc(=[N+](C)C)cc-6oc6cc(N(C)C)ccc56)c4)nc32)[C@H](O)[C@@H]1O", "target": "Long-chain-fatty-acid--AMP ligase FadD28", "read-out": "binding", "technique": "FP", "measurement": "Kd", "result": "245 nM"}
{"SMILES": "CN1[C@@H]2CC[C@H]1C=C(c1cncc(Br)c1)C2", "target": "Neuronal acetylcholine receptor subunit alpha-4/beta-2", "read-out": "ligand displacement", "technique": "radioligand", "notes": "cell membranes", "measurement": "Ki", "result": "2.31 nM"}
{"SMILES": "CN(C)CCc1c[nH]c2ccccc12", "target": "HTR7", "read-out": "ligand displacement", "technique": "radioligand", "measurement": "Ki", "result": "210 nM"}
{"SMILES": "CCCCCCCCCCCC(=O)NS(=O)(=O)OC[C@H]1O[C@@H](n2cnc3c(N)ncnc32)[C@H](O)[C@@H]1O", "target": "Long-chain-fatty-acid--AMP ligase FadD28", "read-out": "enzyme activity", "mode": "inhibitor", "measurement": "Ki", "result": "6000 nM"}
{"SMILES": "CC[C@@H](CO)NC(=O)[C@@H]1C=C2c3cccc4c3c(cn4C)C[C@H]2N(C)C1", "target": "HTR7", "read-out": "ligand displacement", "technique": "radioligand", "notes": "cell membranes", "measurement": "Ki", "result": "32 nM"}
{"SMILES": "CNC(C)C/C=C/c1cncc(C#Cc2ccccc2)c1 (stereo not drawn)", "target": "Neuronal acetylcholine receptor subunit alpha-4/beta-2", "read-out": "ligand displacement", "technique": "radioligand", "notes": "cell membranes", "measurement": "Ki", "result": "134 nM"}
{"SMILES": "CCCCCCCCCCCCCC(=O)NS(=O)(=O)OC[C@H]1O[C@@H](n2cnc3c(N)ncnc32)[C@H](O)[C@@H]1O", "target": "Long-chain-fatty-acid--AMP ligase FadD28", "read-out": "binding", "technique": "ITC", "measurement": "Kd", "result": "365 nM"}
{"SMILES": "FC(F)(F)c1cccc(N2CCNCC2)c1", "target": "HTR7", "read-out": "ligand displacement", "technique": "radioligand", "notes": "cell membranes", "measurement": "Ki", "result": "1620 nM"}
